DENV2 CPE rescue: inhibitors of DENV2 cytopathic effect; DENV2-infected cells, cytopathic effect rescue, plate reader; CPE inhibition, % at 9.99 µM; AID 651640; 350,000 compounds, 1.7% hits; in the data active = CPE inhibition above about 20%, passing the limit was not always enough; inconclusive = no clear call, values can overlap the other calls; tested in BHK-21 cells;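 also: 0% = median of neutral control wells and 100% = median of positive control wells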
E-sel inducer: E-selectin induction on HUVECs; P16581; HUVEC E-selectin immunofluorescence imaging; normalized: neutral wells 0, TNF-alpha wells 100; activation, % at 7.58 µM; 260,000 compounds, 0.37% hits; AID 686992;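 active = mean E-selectin-positive cell signal at least 10% of the positive control, reached in at least 60% of replicates, without over 20% cell loss; inconclusive = no rule given, readout overlaps actives, possibly toxicity-flagged; inactive = the rest, including those meeting only one limit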
Target sequence (P16581 whole entry, looked up): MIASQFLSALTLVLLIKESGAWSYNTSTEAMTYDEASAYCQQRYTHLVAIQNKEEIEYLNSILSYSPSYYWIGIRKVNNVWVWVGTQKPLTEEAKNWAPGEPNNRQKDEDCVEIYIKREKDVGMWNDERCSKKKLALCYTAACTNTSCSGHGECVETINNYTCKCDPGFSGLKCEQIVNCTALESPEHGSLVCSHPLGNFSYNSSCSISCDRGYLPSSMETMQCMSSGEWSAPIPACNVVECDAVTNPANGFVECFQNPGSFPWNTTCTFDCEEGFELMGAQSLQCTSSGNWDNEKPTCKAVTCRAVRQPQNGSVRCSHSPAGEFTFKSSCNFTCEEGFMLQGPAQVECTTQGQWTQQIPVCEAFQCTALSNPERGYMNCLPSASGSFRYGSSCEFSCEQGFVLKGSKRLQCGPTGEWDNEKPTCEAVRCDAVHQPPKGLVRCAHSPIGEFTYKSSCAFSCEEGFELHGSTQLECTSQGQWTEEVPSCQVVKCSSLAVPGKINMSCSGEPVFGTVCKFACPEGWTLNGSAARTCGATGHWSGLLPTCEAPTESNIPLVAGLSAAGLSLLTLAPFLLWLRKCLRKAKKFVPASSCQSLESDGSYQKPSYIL
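Read-out basis: % PE-positive cells; Test system: HUVEC primary endothelial cells; Technique: immunofluorescence imaging; Dosing: single-point compound dose.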
ERAP1 inh: ERAP1 (human) enzyme inhibition; recombinant ERAP1, Leu-AMC fluorescence, 60 min; inhibition, % at 10.7 µM; 340,000 compounds, 0.15% hits; AID 652197;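 active = mean replicate inhibition of at least 30%, or all replicates individually reaching that 30% level; inactive = mean below 30% and not every replicate reaching it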;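 also: 0% = neutral control wells and 100% = L-leucinethiol positive control wells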
FGF22 binding: shifts melting point of recombinant human FGF22; recombinant FGF22 thermal shift, SYPRO orange fluorescence; percent of sucrose octasulfate shift, DMSO zero; Q9HCT0; AID 651658; 340,000 compounds, 1.5% hits; activity (Tm shift, normalised), % at 9.99 µM;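 active = mean Tm shift, scaled 0 neutral to 100 positive control, at about 1.3% or above, every replicate too, limit read from the data; inconclusive = no clear call, values can overlap the other calls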
CFTR F508del cor: CFTR F508del correction in bronchial cells | CFBE cells, YFP halide quenching; stimulated with forskolin plus potentiator P3; % fluorescence drop versus neutral controls | activity (quench increase), % at 7.58 µM | 350,000 compounds, 0.36% hits | AID 720511;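 active = mean added fluorescence quench of at least 8% versus neutral control, with both replicates also reaching 8%; inconclusive = only one of the mean or replicate conditions met; inactive = mean below 8% and not both replicates reaching 8%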;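 also: cells transiently co-express mutant CFTR-F508del with the halide-sensitive YFP; corrector assay measuring rescue of mutant channel to the surface after 24 h compound exposure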
An asterisk follows results filed as active; ? = inconclusive; · = no result given. The list is not random: actives were taken first. Their share in the collection is about 3.7%.

SMILES	DENV2 CPE rescue	E-sel inducer	ERAP1 inh	FGF22 binding	CFTR F508del cor
C=CC[C@@H](CC(=O)N[C@H](CO)Cc1ccccc1)C(=O)N[C@@H](C)COC(=O)[C@@H](CC=C)Cc1ccc(F)cc1	40.6*	-0.2	-2.1	-0.1	-0.6
COc1cc2c(cc1OC)C(C1C(=O)CC(C)(C)CC1=O)N(C(=O)CCl)CC2 (stereo unspecified)	?	·	-7.1	0.1	2.7
O=C(CCCN1C(=O)/C(=C/c2cccs2)SC1=S)NNC(=O)c1cccnc1	-2.8	·	-1.8	0.2	-0.1
COc1ccc(C(=O)c2[nH]c(N)c(C(=O)NCCc3c[nH]c4ccccc34)c2-c2ccc(Cl)cc2)cc1	11.1	0.1	-1.3	0.0	4.2
CCN(CC)C(=O)c1oc2ccc(S(=O)(=O)N3CC(C)CC(C)C3)cc2c1C (stereo unspecified)	7.1	·	-2.2	-0.4	9.2*
COc1ccc(-c2[nH]ncc2CN2CCCN(c3ccccc3)CC2)c(F)c1	-2.9	·	4.6	·	-7.8
COc1ccc(CN(C)C[C@H]2OCCCC[C@@H](C)Oc3ccc(NC(=O)CCC(F)(F)F)cc3C(=O)N([C@H](C)CO)C[C@@H]2C)cc1	8.4	0.2	0.8	-0.2	-2.5
CN(C)S(=O)(=O)Oc1ccsc1C(=O)Nc1ccc(Br)cc1	1.2	·	-3.1	56.8*	0.8
COc1ccc(/C=N/N2CCN(c3ccc(Cl)cc3)CC2)cc1O	31.5*	·	-2.5	0.2	-1.4
CN(C)C(=O)C[C@H]1C[C@H]2c3cc(NC(=O)C4CCC4)ccc3O[C@H]2[C@H](CO)O1	5.5	0.0	-0.4	0.5	-4.9
CCCC(=O)Nc1ccc2c(c1)C(=O)N(C)C[C@H](OC)[C@H](C)CN(C)[C@@H](C)CO2	-7.0	0.1	-6.9	-0.1	-0.3
C[C@@H]1CN([C@@H](C)CO)S(=O)(=O)c2ccc(C#Cc3ccccc3)cc2O[C@H]1CN(C)S(C)(=O)=O	26.5*	-0.2	-2.9	-1.0	1.7
CC(=O)N(C)C[C@H]1Oc2ncc(-c3cccnc3)cc2C(=O)N([C@H](C)CO)C[C@@H]1C	-11.8	-0.2	0.9	0.0	-0.1
CN(C)C(=O)c1ccc(-c2ccc([C@H]3[C@H]4CN(C(=O)C5CCCC5)CC(=O)N4[C@H]3CO)cc2)cc1	-13.3	0.2	1.0	·	-2.1
CCN(CC)CCCN=C1N[C@@H](c2ccccc2)C(C(=O)OC)=C(C)N1CC	1.3	0.1	63.2*	-0.2	-0.8
CCCC(=O)Nc1ccc2nn(-c3ccc(OC)cc3)nc2c1	26.0*	·	-0.1	-0.1	0.1
CCCCc1nc(Cl)c(CO)n1Cc1ccc(-c2ccccc2-c2nnn[nH]2)cc1	1.1	0.0	2.5	-0.4	-1.7
C/C=C/c1ccc([C@H]2[C@H](CO)N3C(=O)CN(C(=O)c4cccc(F)c4)C[C@@H]23)cc1	0.5	0.0	-0.7	·	5.6
O=C(/C=C/c1ccco1)N1CCCC(c2ccccc2)C1 (stereo unspecified)	·	·	-7.2	43.5*	-3.0
Cn1c(=O)c(C(=O)CCl)c(N)n(Cc2ccccc2)c1=O	-4.0	-0.1	0.0	0.0	0.2
CCOC(=O)C1=C[C@@H](c2ccccc2)N(S(=O)(=O)c2ccc(C)cc2)[C@H]1c1cccc(Cl)c1	30.1*	-0.3	-3.9	0.1	-0.2
CCC(=O)Nc1ccc2c(c1)C(=O)N(C)C[C@H](OC)[C@@H](C)CN(C(=O)CN(C)C)[C@H](C)CO2	·	-0.2	·	·	1.8
COc1ccc(S(=O)(=O)Nc2ccc3c(c2)C(=O)N([C@H](C)CO)C[C@@H](C)[C@@H](CN(C)Cc2ccc4c(c2)OCO4)OCCCC[C@@H](C)O3)cc1	21.1*	-0.1	-0.5	0.5	1.1
COc1ccc2c3c(n(C)c2c1)[C@@H](CO)N(C(=O)c1cccc(F)c1)CC31CN(C(=O)c2cccc(F)c2)C1	34.2*	-0.1	3.0	-0.1	1.6
COc1cc(-c2nc(CN3CCN(c4ncccn4)CC3)c(C)o2)ccc1F	9.0	-0.4	0.1	43.3*	1.7
